Measurements taken from article PMC6368469 (Journal of clinical pharmacology, 2018).
Where “and” joins values, the source holds several entries; their conditions need not be identical. Equal entries are not always repeated. Structures can show the parent of a compound that is named as a salt. Where two headings read alike, the source gives them in different places.

How the values were obtained:
[1] = test system: HIV; conditions: cited from earlier work
[2] = Clinical and laboratory safety monitoring of mothers and infants; type: in vivo, human
[3] = type: in vivo, human; conditions: for Cl/F: dose/AUC0–12; for AUC(0-t) / Cmax / Cmin: plasma
[4] = Stability in stored plasma; type: in vitro ADME; conditions: plasma stored at −20°C
Outline: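 Human plasma from study participants, stored at −20°C. Test compound and its metabolite were quantified together by reversed-phase HPLC-UV after acetonitrile protein precipitation. Supernatant was injected onto a C-18 column and eluted isocratically with 10mM potassium phosphate pH 4.2:ACN (62:38 v/v) at 1.2 mL/min. Detection was at 206 nm, with a detection limit of 0.039 μg/mL. Validation QC samples spanned multiple concentrations.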

[5] = cited from earlier work
[6] = Umbilical cord blood and maternal plasma concentrations at delivery; type: in vivo, human; conditions: 15 patients, detection limit 0.039 μg/mL; for Detected in maternal plasma samples: number of samples at delivery; for Detected in cord plasma samples: number of samples
[7] = cited from earlier work; remark: listed apart in the source
[8] = 1875mg BID 3rd trimester vs 1250mg BID postpartum, (90% CI)
[9] = 1875mg BID 3rd trimester vs 1250mg BID postpartum, (90% CI), listed as Nelfinavir
[10] = 3rd trimester, nelfinavir 1875mg BID, median (IQR), n = 18
[11] = postpartum, nelfinavir 1250mg BID, median (IQR), n=16

**Q.** Which “Activity against HIV” value [1] does the source give for `Cc1c(O)cccc1C(=O)N[C@@H](CSc1ccccc1)[C@H](O)CN1C[C@H]2CCCC[C@H]2C[C@H]1C(=O)NC(C)(C)C` [NFV, Nelfinavir mesylate] here?
**A.** moderately potent activity

**Q.** And the “Grade 3–4 adverse events treatment-related” value ([2]; 18 patients)?
**A.** none were determined to be treatment-related

**Q.** What about the Safety concerns ([2]; increased dose 1875 mg twice daily in third trimester) of the same compound?
**A.** No major safety concerns were noted

**Q.** What about the “AUC0–12 geometric mean ratio 3rd trimester/postpartum” value [3, 8] of the same compound?
**A.** 0.98 (0.71–1.35)

**Q.** And the “Cl/F geometric mean ratio 3rd trimester/postpartum” value [3, 8]?
**A.** 1.54 (1.12–2.11)

**Q.** What about the “Cmax geometric mean ratio 3rd trimester/postpartum” value [3, 8] of the same compound?
**A.** 1.06 (0.85–1.34)

**Q.** What about the “Cmin geometric mean ratio 3rd trimester/postpartum” value [3, 8] of the same compound?
**A.** 0.90 (0.71–1.16)

**Q.** And the “AUC0–12 geometric mean ratio 3rd trimester/postpartum” value [3, 9]?
**A.** 0.98

**Q.** And the “Cl/F geometric mean ratio 3rd trimester/postpartum” value [3, 9]?
**A.** 1.54

**Q.** What about the “Participants with AUC0–12 above target (18.5 μg h/mL)” value ([3]; 3rd trimester, 1875 mg twice daily, 15 of 18) of the same compound?
**A.** 83%

**Q.** What about the Cl/F [3, 10] of the same compound?
**A.** 54.9 (40.4–68.9) L/h

**Q.** What about the AUC(0-t) ([3]; female, human, 1250 mg) of the same compound?
**A.** 33500 ng·h/mL and 58.9 µM·h

**Q.** And the Cmax ([3]; female, human, 1250 mg)?
**A.** 5000 ng/mL

**Q.** And the AUC(0-t) ([3]; female, human, 1875 mg)?
**A.** 34200 ng·h/mL and 60.2 µM·h

**Q.** And the “Patients with increased Cl/F during 3rd trimester compared to the postpartum period” value ([3]; number of pregnant patients)?
**A.** 11 out of 18

**Q.** What about the Cmin [3, 10] of the same compound?
**A.** 0.47 (0.35–1.33) μg/mL

**Q.** What about the Cmin [3, 11] of the same compound?
**A.** 0.52 (0.22–0.80) μg/mL

**Q.** And the “Participants with AUC0–12 above target (18.5 μg h/mL)” value ([3]; postpartum, 1250mg twice daily, 14 of 16)?
**A.** 88%

**Q.** What about the Cl/F [3, 11] of the same compound?
**A.** 37.4 (28.7–43.7) L/h

**Q.** And the Stability in plasma [4]?
**A.** stable

**Q.** And the “Subjects meeting the AUC target during the 3rd trimester” value ([5]; in vivo, 1250 mg)?
**A.** 56%

**Q.** What about the Placental crossing ([5]; in vivo) of the same compound?
**A.** crossed the placenta poorly

**Q.** What about the “10th percentile AUC0–12 (target AUC)” value ([5]; non-pregnant historical controls) of the same compound?
**A.** 18500 ng·h/mL

**Q.** And the “Detected in maternal plasma samples” value [6]?
**A.** 13 out of 15

**Q.** What about the “Detected in cord plasma samples” value [6] of the same compound?
**A.** 10 out of 15

**Q.** Which results are given for `Cc1c(O)cccc1C(=O)N[C@@H](CSc1ccccc1)[C@H](O)CN1C[C@H]2CCCC[C@H]2C[C@H]1C(=O)NC(C)(C)CO` [M8, hydroxyl-tert-butylamide]?
**A.** Cmin geometric mean ratio 3rd trimester/postpartum [3, 8]: 0.78 (0.40–1.26); M8/NFV AUC ratio [3, 10]: 0.11 (0.08–0.22); Cmax [3, 10]: 0.66 (0.48–1.12) μg/mL; Cmin [3, 10]: 0.11 (0.05–0.15) μg/mL; Cmax [3, 11]: 1.20 (1.07–1.71) μg/mL; Cmin [3, 11]: 0.14 (0.04–0.21) μg/mL; M8/NFV AUC ratio [3, 11]: 0.30 (0.17–0.35); Detected in maternal plasma samples [6]: 10; Detected in cord plasma samples [6]: 3

**Q.** With `Cc1cc(C#N)cc(C)c1Oc1nc(Nc2ccc(C#N)cc2)nc(N)c1Br` [etravirine] as the compound, how does the Exposure during pregnancy [7] read?
**A.** increased

**Q.** With `CC(C)CN(C[C@@H](O)[C@H](Cc1ccccc1)NC(=O)O[C@H]1CO[C@H]2OCC[C@H]21)S(=O)(=O)c1ccc(N)cc1` [darunavir] as the compound, how does the “AUC and Cmax in pregnancy” value ([7]; standard dosing) read?
**A.** substantially decreased
